Test results: ChEMBL document CHEMBL4020827, “Targeting Multiple Effector Pathways in Pancreatic Ductal Adenocarcinoma with a G-Quadruplex-Binding Small Molecule” (J Med Chem, 2018)

Tests used:
[1] = Binding affinity to 5'-FAM/3'-TAMRA labeled T-loop duplex DNA (unknown origin) assessed as change in melting temperature at 1 uM by FRET assay
How it was run: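 FRET melting with FAM/TAMRA dual-labelled oligonucleotides at 400 nM, annealed at 95 °C for 10 min in 60 mM potassium cacodylate pH 7.4 and slowly cooled. Ligand final 1 μM; solution contains 50 mM K+. Fluorescence read every 0.5 °C over 30–100 °C with 30 s hold, excitation 450–495 nm and emission 515–545 nm. ΔTm from curve fitting, triplicate measurements.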

MIA PaCa-2 [2] = experiment: Growth inhibition of human MIAPaCa2 cells after 96 hrs by SRB assay; type: functional, cell-based; conditions: MIA PaCa-2, 96 h
How it was run: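 Cell lines kept at 37 °C, 5% CO2 in medium with 10% FBS and 2 mM L-glutamine. Compound dissolved in water, filter-sterilised, 10 mM stock diluted into media. Growth read by 96 h sulforhodamine B assay, absorbance at 540 nm. IC50 taken from mean absorbance per concentration as % of untreated wells, >3 individual determinations with standard deviations.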

PANC-1 [3] = experiment: Growth inhibition of human PANC1 cells after 96 hrs by SRB assay; type: functional, cell-based; conditions: PANC-1, 96 h
[4] = Binding affinity to 5'-FAM/3'-TAMRA labeled human telomeric F21T G-quadruplex DNA by direct fluorescence method
How it was run: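 Buffer was 50 mM KCl, 10 mM Tris-HCl, 1 mM EDTA, pH 7.3, 25 °C, quartz cuvette. Quenching of ligand emission at 570 nm tracked; KD from a quadratic quenching fit.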

MIA PaCa-2 [5] = experiment: Antitumor activity against human MIAPaCa2 cells xenografted in CD-1 nude mouse assessed as change in tumor volume at 15 mg/kg, iv administered twice weekly for 4 weeks measured on day 29 relative to control; type: functional
How it was run: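 Female CD-1 nude mice (2-3 months, 20−25 g) given 5 x 10^6 MIA PaCa-2 cells subcutaneously in right flank with Matrigel; dosing began once tumors were established (approx. 13 days, mean 0.05 cm3). Eight mice/group, IV in saline twice weekly for 28 days (8 doses) against a saline group. Tumors measured by calliper (length × width × height × π/6), with body weight. Student's t test.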

PANC-1 [6] = experiment: Effect on ARF6 gene expression in human PANC1 cells at 400 nM after 6 hrs by RNA sequence analysis relative to control; type: functional
How it was run: (§1)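 PANC-1 (0.35 x 10^6) or MIA PaCa-2 (1.5 x 10^6) cells seeded overnight in 60 mm plates, then exposed to 400 nM compound for 6 or 24 h; untreated cells as controls. Cells were mycoplasma-free and STR-certified. Differential expression by RNA-seq, called at FDR < 0.1.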

PANC-1 [7] = experiment: Effect on FASN gene expression in human PANC1 cells at 400 nM after 6 hrs by RNA sequence analysis relative to control; type: functional; how it was run: as §1
PANC-1 [8] = experiment: Effect on mLST8 gene expression in human PANC1 cells at 400 nM after 6 hrs by RNA sequence analysis relative to control; type: functional
PANC-1 [9] = experiment: Effect on PRDM16 gene expression in human PANC1 cells at 400 nM after 6 hrs by RNA sequence analysis relative to control; type: functional
PANC-1 [10] = experiment: Effect on TP73 gene expression in human PANC1 cells at 400 nM after 6 hrs by RNA sequence analysis relative to control; type: functional
How it was run: (§2)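 RNA-seq: cells seeded overnight in 60 mm plates (PANC-1 0.35 x 10^6, MIA PaCa-2 1.5 x 10^6 cells/well), then exposed to 400 nM compound for 6 or 24 h against untreated controls. Cell lines mycoplasma-free by RNA-capture ELISA and STR-profiled. Differentially expressed genes called at FDR < 0.1.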

MIA PaCa-2 [11] = experiment: Effect on CTBP1 gene expression in human MIAPaCa2 cells at 400 nM after 6 hrs by RNA sequence analysis relative to control; type: functional; how it was run: as §1
MIA PaCa-2 [12] = experiment: Effect on MAPK11 gene expression in human MIAPaCa2 cells at 400 nM after 6 hrs by RNA sequence analysis relative to control; type: functional
MIA PaCa-2 [13] = experiment: Effect on MAPK12 gene expression in human MIAPaCa2 cells at 400 nM after 6 hrs by RNA sequence analysis relative to control; type: functional
MIA PaCa-2 [14] = experiment: Effect on MAPK9 gene expression in human MIAPaCa2 cells at 400 nM after 6 hrs by RNA sequence analysis relative to control; type: functional
MIA PaCa-2 [15] = experiment: Effect on PIK3R3 gene expression in human MIAPaCa2 cells at 400 nM after 6 hrs by RNA sequence analysis relative to control; type: functional
MIA PaCa-2 [16] = experiment: Effect on PLXNA1 gene expression in human MIAPaCa2 cells at 400 nM after 6 hrs by RNA sequence analysis relative to control; type: functional
MIA PaCa-2 [17] = experiment: Effect on TEAD4 gene expression in human MIAPaCa2 cells at 400 nM after 6 hrs by RNA sequence analysis relative to control; type: functional; how it was run: as §2
PANC-1 [18] = experiment: Effect on ARF6 gene expression in human PANC1 cells at 400 nM after 24 hrs by RNA sequence analysis relative to control; type: functional; how it was run: as §1
PANC-1 [19] = experiment: Effect on CTBP1 gene expression in human PANC1 cells at 400 nM after 24 hrs by RNA sequence analysis relative to control; type: functional; how it was run: as §1
PANC-1 [20] = experiment: Effect on GLI1 gene expression in human PANC1 cells at 400 nM after 24 hrs by RNA sequence analysis relative to control; type: functional; how it was run: as §1
PANC-1 [21] = experiment: Effect on PFKFB4 gene expression in human PANC1 cells at 400 nM after 24 hrs by RNA sequence analysis relative to control; type: functional
PANC-1 [22] = experiment: Effect on RPTOR gene expression in human PANC1 cells at 400 nM after 24 hrs by RNA sequence analysis relative to control; type: functional; how it was run: as §2
PANC-1 [23] = experiment: Effect on TEAD4 gene expression in human PANC1 cells at 400 nM after 24 hrs by RNA sequence analysis relative to control; type: functional; how it was run: as §2
MIA PaCa-2 [24] = experiment: Effect on GLI2 gene expression in human MIAPaCa2 cells at 400 nM after 24 hrs by RNA sequence analysis relative to control; type: functional; how it was run: as §1
MIA PaCa-2 [25] = experiment: Effect on MAPK9 gene expression in human MIAPaCa2 cells at 400 nM after 24 hrs by RNA sequence analysis relative to control; type: functional
MIA PaCa-2 [26] = experiment: Effect on PCK2 gene expression in human MIAPaCa2 cells at 400 nM after 24 hrs by RNA sequence analysis relative to control; type: functional
MIA PaCa-2 [27] = experiment: Effect on ULK1 gene expression in human MIAPaCa2 cells at 400 nM after 24 hrs by RNA sequence analysis relative to control; type: functional; how it was run: as §2
Homo sapiens = species: Homo sapiens; experiment: Stabilization of G-quadruplex DNA in human PANC1 cells assessed as increase in 53BP1 foci at 400 nM after 24 hrs by FITC/Cy5/DAPI staining based immunofluorescence assay relative to control; type: cell-based
How it was run: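 PANC-1 cells (8 x10^4 on coverslips) treated 24 h at 37 °C, or left untreated. Fixed in 4% paraformaldehyde, permeabilized with 0.1% Triton X-100, blocked in 2% milk. Stained with BG4 (20 nM), anti-FLAG and anti-53BP1, then Alexa-488/647 secondaries with DAPI. Deconvolved 100x z-stacks, 50-100 nuclei per replicate, three biological replicates; nuclear foci counted.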

Which results are given for `O=C1c2ccc3c4c(c(NCCN5CCCC5)cc(c24)C(=O)N1CCCN1CCOCC1)C(=O)N(CCCN1CCOCC1)C3=O`?
ΔTm [1]: 0.6 °C; IC50 (MIA PaCa-2 [2]): 7 nM; IC50 (PANC-1 [3]): 18 nM; Kd [4]: 67 nM; Activity (MIA PaCa-2 [5]): -73.3%; log2FC (PANC-1 [6]): -0.74; log2FC (PANC-1 [7]): -0.73; log2FC (PANC-1 [8]): -0.54; log2FC (PANC-1 [9]): -2.4; log2FC (PANC-1 [10]): -1.44; log2FC (MIA PaCa-2 [11]): -0.52; log2FC (MIA PaCa-2 [12]): -0.53; log2FC (MIA PaCa-2 [13]): -0.47; log2FC (MIA PaCa-2 [14]): -0.09; log2FC (MIA PaCa-2 [15]): -0.28; log2FC (MIA PaCa-2 [16]): -0.98; log2FC (MIA PaCa-2 [17]): -0.79; log2FC (PANC-1 [18]): -0.69; log2FC (PANC-1 [19]): -0.98; log2FC (PANC-1 [20]): -0.57; log2FC (PANC-1 [21]): -0.74; log2FC (PANC-1 [22]): -0.5; log2FC (PANC-1 [23]): -0.47; log2FC (MIA PaCa-2 [24]): -1.24; log2FC (MIA PaCa-2 [25]): -0.6; log2FC (MIA PaCa-2 [26]): -0.82; log2FC (MIA PaCa-2 [27]): -0.6; fold change (FC) (Homo sapiens): 2
